Screening data deposited in PubChem by Johns Hopkins Ion Channel Center.
TRPC4 agonist: activators of mouse TRPC4 channel, primary screen, Fluo4 calcium, HEK293 TRPC4beta/mu-opioid cells. Short transient receptor potential channel 4 (Mus musculus), Q9QUQ5. Fluo4 calcium fluorescence; hits give high values. B-score at 10 µM. 310,000 compounds, 0.49% hits. AID 2237, 2010;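 active means B-score above 5 SD of library B-scores, and initial fluorescence ratio not above library mean plus 5 SD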;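 further: positive B-score marks a calcium rise read as TRPC4 activation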
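Incubation: 45 min room-temperature Fluo4 loading, 110 s read / System: HEK293 cells stably co-expressing mouse TRPC4beta and mu-opioid receptor / Signal: Fluo4 fluorescence, kinetic / Control set: buffer (low) and maximal DAMGO (high) / Measure: integrated baseline-normalised fluorescence ratio, converted to per-well B score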
TRPC6 inh: mouse TRPC6 channel inhibitors, primary screen, cell-based, HEK293, membrane potential dye; Short transient receptor potential channel 6 (Mus musculus), Q61143; ACh-evoked depolarization; hits give low values; B-score at 10 µM; 310,000 compounds, 1.1% hits; AID 2553, 2010;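 active means B-score under library mean minus 3 SD, initial fluorescence not abnormally high, positive integrated signal ratio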;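 further: B-score derived from integrated fluorescence ratio over the kinetic read; more negative B-score means stronger inhibition of depolarization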
Target sequence (Q61143 whole entry, looked up): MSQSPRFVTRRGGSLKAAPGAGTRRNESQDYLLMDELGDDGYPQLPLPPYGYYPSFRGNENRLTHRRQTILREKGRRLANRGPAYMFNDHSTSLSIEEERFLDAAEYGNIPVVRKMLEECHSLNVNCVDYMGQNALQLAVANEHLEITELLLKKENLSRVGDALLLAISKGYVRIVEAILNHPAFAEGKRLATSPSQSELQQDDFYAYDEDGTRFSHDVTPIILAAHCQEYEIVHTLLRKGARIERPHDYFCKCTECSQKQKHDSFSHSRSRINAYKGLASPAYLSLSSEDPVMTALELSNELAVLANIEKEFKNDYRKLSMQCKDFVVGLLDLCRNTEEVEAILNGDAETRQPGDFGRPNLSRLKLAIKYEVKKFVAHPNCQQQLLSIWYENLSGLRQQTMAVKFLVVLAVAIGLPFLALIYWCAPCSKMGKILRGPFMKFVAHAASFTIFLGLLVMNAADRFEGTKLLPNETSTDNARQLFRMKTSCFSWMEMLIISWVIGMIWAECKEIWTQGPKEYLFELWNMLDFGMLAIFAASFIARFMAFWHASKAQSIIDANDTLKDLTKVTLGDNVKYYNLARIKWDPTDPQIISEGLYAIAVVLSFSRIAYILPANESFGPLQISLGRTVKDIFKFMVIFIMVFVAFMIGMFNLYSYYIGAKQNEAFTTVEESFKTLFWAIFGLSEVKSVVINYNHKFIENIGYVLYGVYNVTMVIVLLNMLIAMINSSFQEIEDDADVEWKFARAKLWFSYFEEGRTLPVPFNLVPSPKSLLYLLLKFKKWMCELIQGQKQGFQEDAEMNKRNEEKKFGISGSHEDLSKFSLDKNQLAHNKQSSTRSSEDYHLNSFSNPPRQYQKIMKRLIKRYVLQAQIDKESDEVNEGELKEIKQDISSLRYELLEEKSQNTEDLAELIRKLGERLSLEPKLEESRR
TRPC4 inh: inhibitors of mouse TRPC4 channel, primary screen, Fluo4 calcium, HEK293 TRPC4beta/mu-opioid cells | DAMGO-evoked Fluo4 calcium flux; hits give low values | B-score at 10 µM | Short transient receptor potential channel 4 (Mus musculus), Q9QUQ5 | 300,000 compounds, 0.39% hits;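 active means B-score over 3 SD under the library average, no early fluorescence shift, positive overall ratio signal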
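Signal: kinetic Fluo4 fluorescence imaging of calcium influx. Material: stable TRPC4beta/mu-opioid receptor HEK293 cells. Probe or stimulus: DAMGO in two steps, submaximal then maximal.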
TRPC4 PAM: positive allosteric modulators of TRPC4, primary screen, cell-based, mouse TRPC4beta, HEK293 mu-opioid, Fluo-4 calcium. DAMGO EC20, Fluo-4 Ca2+ flux; hits give high values. B-score at 10 µM. 310,000 compounds, 0.42% hits. AID 2227, 2009;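 active means B-score of calcium response area above 5 SD of library B-scores, with initial fluorescence ratio within 5 SD of library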;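 further: B-score of integrated fluorescence ratio over time as area under calcium response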
TRPC6 activator: mouse TRPC6 channel activators, primary screen, cell-based, HEK293, membrane potential dye; B-score at 10 µM; 310,000 compounds, 0.13% hits; HEK293-TRPC6 membrane potential dye fluorescence; hits give high values;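 active means B-score of the integrated fluorescence ratio above library mean plus 3 SD, and starting fluorescence ratio within library mean plus 5 SD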;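 further: higher score means more depolarization so channel activation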
The depositor's hits bear a star; i = inactive. An excerpt weighted towards active compounds, which were near 2.3% of everything screened.

SMILES | TRPC4 agonist | TRPC6 inh | TRPC4 inh | TRPC4 PAM | TRPC6 activator
CCCN(CCC)C(=O)Cc1coc2ccc3ccccc3c12 | i | i | i | 10* | i
CCCC1NC(C(=O)O)Cc2c1[nH]c1ccccc21 (stereo unspecified) | i | i | -6* | i | i
Cc1c(N=C2SCC(=O)N2/N=C\c2ccc(Br)cc2)c(=O)n(-c2ccccc2)n1C | i | i | i | i | i
COc1ccc(CN(C(=O)CSc2nnc(-c3c[nH]c4ccccc34)o2)c2ccc(F)cc2)cc1OC | i | i | i | i | i
COc1ccc(CCNC(=O)c2cc3c(=O)n4cccc(C)c4nc3n(CCCN3CCOCC3)c2=N)cc1 | i | i | i | i | i
Clc1nc(Nc2ccc(N3CCOCC3)cc2)c2ccccc2n1 | i | i | i | i | i
O=C(CNC(=O)c1cccc(F)c1)N/N=C/c1cccs1 | i | i | i | i | i
CCOC(=O)C1=NNC(C(=O)c2ccc(Cl)cc2)C1c1ccc(OC)cc1 (stereo unspecified) | i | i | i | 15* | i
Cc1ccc(C(=O)COC(=O)CCC(=O)NC2CCCCC2)cc1C | i | i | i | i | i
COc1ccccc1N(C(=O)c1snc(C(N)=O)c1N)C(C(=O)NC1CCCC1)c1ccc(N(C)C)cc1 (stereo unspecified) | i | i | i | i | i
COc1ccc(C2CC(=O)N(CCCN(C)CCc3ccc(OC)c(OC)c3)C2)cc1 (stereo unspecified) | i | i | i | 13* | i
CCc1ccc(/C=C2/SC(=S)N(CCCC(=O)Nc3ccccc3C(=O)O)C2=O)cc1 | i | i | -6* | i | i
CCN(c1ccccc1)S(=O)(=O)c1cc([N+](=O)[O-])ccc1N | i | -5.6* | i | i | i
CC(C)C(=O)Nc1ccc(-c2nc3ccccc3c(=O)o2)cc1 | i | i | i | i | i
OCC1(CCc2ccccc2)CCN(Cc2cccn2-c2cccnc2)CC1 | 57* | i | i | i | i
COc1ccccc1C1/C(=C(\O)c2ccc3c(c2)OCCO3)C(=O)C(=O)N1Cc1cccnc1 (stereo unspecified) | i | i | -6* | i | i
COC(=O)c1ccc(NC(=O)Nc2ccc([N+](=O)[O-])cc2)cc1 | i | i | i | i | i
O=C(NCCNC1CCC(c2ccccc2)CC1)c1cccs1 (stereo unspecified) | 158* | i | i | i | i
CN1CCN(c2ccc(CNS(=O)(=O)c3ccsc3)cc2)CC1 | i | i | i | 22* | i
O=C(NCCc1ccccn1)C(F)(F)C(F)(F)C(F)(F)C(F)(F)C(F)(F)C(F)(F)C(F)(F)C(F)F | 165* | i | i | i | i
CCc1cccc(NC(=O)CN(c2ccc(C)cc2)S(=O)(=O)c2c(C)noc2C)c1 | i | i | i | i | i
O=C(NC1CC1)C1CCN(C2CCN(C(=O)/C=C/c3ccc(F)cc3)CC2)CC1 | i | i | i | i | i
COCCn1c(=N)c(C(=O)NCCc2ccc(OC)cc2)cc2c(=O)n3cccc(C)c3nc21 | i | i | i | i | i
Cc1ccc(NC(=O)C2CCN(S(=O)(=O)c3ccc4c(c3)CCCC(=O)N4)CC2)c(Br)c1 | i | i | i | i | i
Cc1ccc(CNC(=O)C2CCCN(Cc3cnn(-c4ccccc4)c3-n3cccc3)C2)cc1 (stereo unspecified) | 95* | i | i | i | i
SMILES | TRPC4 agonist | TRPC6 inh | TRPC4 inh | TRPC4 PAM | TRPC6 activator
Oc1ccc(Cl)cc1Nc1nc(NCC2CCCO2)c2ccccc2n1 (stereo unspecified) | i | i | i | i | i
Cc1cc(N2CCCCC2)nc(NCc2ccccc2)n1 | 47* | i | i | 12* | i
COc1ccc(CCNCC(O)COc2cccc(Br)c2)cc1OC (stereo unspecified) | i | i | i | i | i
Cc1ccnc(SC2CC(=O)N(c3ccc(F)cc3)C2=O)n1 (stereo unspecified) | i | i | i | i | i
CCC(=O)c1ccccc1OCCCN1CCC(Cc2ccccc2)CC1 | i | -6.5* | i | i | i
CCCCN(C)CCCNC(=O)C1CCC(CNS(=O)(=O)c2c(C)cc(C)cc2C)CC1 (stereo unspecified) | i | i | i | 12* | i
CC(=O)c1ccc(S(=O)(=O)NCc2ccc(C(=O)NCC(c3ccccc3)N(C)C)cc2)cc1 (stereo unspecified) | 177* | i | i | i | i
CN(C)CCCOc1cccc(Oc2ccccc2)c1 | i | i | i | 12* | i
CC1CN(c2oc(-c3ccccc3Cl)nc2C#N)CC(C)O1 (stereo unspecified) | i | i | i | i | i
COc1ccc(-c2cc(-c3cc(OC)ccc3O)[nH]n2)cc1 | i | i | i | i | i
C=CCn1c(=O)c2ccccc2n2c(SCC(=O)NCC)nnc12 | i | i | i | i | i
Clc1ccc(COc2ccccc2CNCc2cccnc2)cc1 | i | i | -6* | i | i
CN(C(=O)COC(=O)CCC(=O)c1ccc(Cl)cc1)c1c(N)n(Cc2ccccc2)c(=O)[nH]c1=O | i | i | i | i | i
COc1ccc(NC(=O)C2C3C=CC4(O3)C2C(=O)N(CCN2CCCCC2C)C4C(=O)NC2CCCCC2)cc1 (stereo unspecified) | i | i | i | i | i
COc1ccc(NC(=O)c2cc(C)no2)cc1 | i | i | i | i | i
Cc1cc(Oc2ccc(-c3ccccc3)cc2)nc(N2CCOCC2)n1 | i | i | i | i | i
Cc1nn(C(=O)c2cccc([N+](=O)[O-])c2)c(C)c1Sc1ccccc1 | i | i | -6* | i | i
O=C(Cc1cccc2ccccc12)Nc1ccc(O)cc1C(=O)O | i | i | i | i | i
Cc1ccc(S(=O)(=O)NCc2ccco2)cc1C(N)=O | i | i | i | i | i
